Laboratory results from ChEMBL document CHEMBL1132299, “Phosphinic pseudo-tripeptides as potent inhibitors of matrix metalloproteinases: a structure-activity study” (J Med Chem, 1999).

Key:
[1] = target: T1, Matrix metalloproteinase-14 (Homo sapiens, UniProt P50281); assay: Binding affinity against matrix metalloprotease-14 MTI-MMP.
Summary of the method: (§1)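 Catalytic domains of human MMP-14 and MMP-7 were expressed in E. coli BL21 DE3 pLysS. Buffer 50 mM Tris/HCl pH 6.8, 10 mM CaCl2, 25 °C; 0.2–5 nM enzyme; 6 µM Mca-Pro-Leu-Gly-Leu-Dpa-Ala-Arg-NH2 read by fluorescence (ex 340, em 400 nm) for 30 min. Km: MMP-14 21, MMP-7 67 µM. Five inhibitor concentrations in triplicate; Ki by Horovitz–Levitski method.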

Neutrophil collagenase [2] = target: T2, Neutrophil collagenase (Homo sapiens, UniProt P22894); assay: Inhibition of matrix metalloprotease-8
Summary of the method: (§2)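 Full-length human pro-MMP-2, -9 and -8 were expressed in NSO myeloma cells and activated with 4-aminophenylmercuric acetate just before use. Run at 25 °C in 50 mM Tris/HCl pH 6.8, 10 mM CaCl2, with 0.2–5 nM enzyme and 6 µM Mca-Pro-Leu-Gly-Leu-Dpa-Ala-Arg-NH2; fluorescence 340/400 nm, 30 min. Km: MMP-2 49, MMP-9 14, MMP-8 61 µM. Triplicate, five inhibitor levels; Ki by Horovitz–Levitski.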
Target sequence in this assay (P22894 whole entry): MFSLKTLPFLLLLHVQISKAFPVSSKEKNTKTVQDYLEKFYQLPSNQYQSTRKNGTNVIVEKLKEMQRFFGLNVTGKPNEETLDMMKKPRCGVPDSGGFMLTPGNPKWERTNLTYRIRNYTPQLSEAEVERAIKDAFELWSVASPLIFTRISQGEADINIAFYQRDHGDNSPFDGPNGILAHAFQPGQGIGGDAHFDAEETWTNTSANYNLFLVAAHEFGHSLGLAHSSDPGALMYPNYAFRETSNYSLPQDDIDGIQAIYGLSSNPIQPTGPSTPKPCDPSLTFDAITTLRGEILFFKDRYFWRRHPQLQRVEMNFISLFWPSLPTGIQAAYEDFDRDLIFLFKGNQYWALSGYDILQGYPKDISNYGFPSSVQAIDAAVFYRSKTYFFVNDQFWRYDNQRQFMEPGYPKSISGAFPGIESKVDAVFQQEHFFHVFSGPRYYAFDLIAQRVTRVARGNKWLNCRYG

[3] = target: T3, 72 kDa type IV collagenase (Homo sapiens, UniProt P08253); assay: Binding affinity against matrix metalloprotease-2 (gelatinase-A).; summary of the method: as §2
Target sequence in this assay (P08253 whole entry): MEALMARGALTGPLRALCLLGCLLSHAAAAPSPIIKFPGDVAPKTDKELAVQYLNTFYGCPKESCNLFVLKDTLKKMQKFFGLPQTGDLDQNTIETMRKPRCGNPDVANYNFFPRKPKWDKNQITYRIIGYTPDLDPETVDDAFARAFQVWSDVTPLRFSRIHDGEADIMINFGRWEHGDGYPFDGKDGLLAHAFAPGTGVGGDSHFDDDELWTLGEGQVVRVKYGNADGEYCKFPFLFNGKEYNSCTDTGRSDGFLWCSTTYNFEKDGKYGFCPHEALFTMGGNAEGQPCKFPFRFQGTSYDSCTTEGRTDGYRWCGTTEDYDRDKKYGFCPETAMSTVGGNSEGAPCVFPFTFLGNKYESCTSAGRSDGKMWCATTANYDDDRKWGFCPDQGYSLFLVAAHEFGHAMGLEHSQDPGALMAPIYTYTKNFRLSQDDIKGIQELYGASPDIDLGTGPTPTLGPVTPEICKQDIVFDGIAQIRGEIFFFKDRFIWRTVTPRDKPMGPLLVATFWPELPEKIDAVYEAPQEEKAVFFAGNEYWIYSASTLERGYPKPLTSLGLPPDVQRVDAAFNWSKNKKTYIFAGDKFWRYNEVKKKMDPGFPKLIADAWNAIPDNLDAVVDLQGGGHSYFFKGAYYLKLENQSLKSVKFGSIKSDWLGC

[4] = target: T4, Interstitial collagenase (Homo sapiens) (UniProt P03956); assay: In vitro inhibition of MMP-1 at 2 uM.
T4 sequence (whole entry): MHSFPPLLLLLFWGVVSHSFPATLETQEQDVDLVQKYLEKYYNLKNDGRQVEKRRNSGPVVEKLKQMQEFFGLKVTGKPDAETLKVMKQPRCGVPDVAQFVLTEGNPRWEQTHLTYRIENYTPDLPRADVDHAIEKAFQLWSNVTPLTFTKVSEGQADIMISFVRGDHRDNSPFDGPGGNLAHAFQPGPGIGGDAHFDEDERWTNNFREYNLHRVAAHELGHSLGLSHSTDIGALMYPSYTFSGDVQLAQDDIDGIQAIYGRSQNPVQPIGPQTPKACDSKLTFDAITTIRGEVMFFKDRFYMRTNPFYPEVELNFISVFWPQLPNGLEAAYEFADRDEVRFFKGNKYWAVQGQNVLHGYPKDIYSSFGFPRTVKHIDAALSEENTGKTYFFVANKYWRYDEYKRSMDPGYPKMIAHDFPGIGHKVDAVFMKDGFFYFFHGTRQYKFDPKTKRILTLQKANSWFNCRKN

[5] = target: T5, Matrix metalloproteinase-9 (Homo sapiens, UniProt P14780); assay: Binding affinity against matrix metalloprotease-9 (gelatinase-B).; summary of the method: as §2
T5 sequence (P14780 whole entry): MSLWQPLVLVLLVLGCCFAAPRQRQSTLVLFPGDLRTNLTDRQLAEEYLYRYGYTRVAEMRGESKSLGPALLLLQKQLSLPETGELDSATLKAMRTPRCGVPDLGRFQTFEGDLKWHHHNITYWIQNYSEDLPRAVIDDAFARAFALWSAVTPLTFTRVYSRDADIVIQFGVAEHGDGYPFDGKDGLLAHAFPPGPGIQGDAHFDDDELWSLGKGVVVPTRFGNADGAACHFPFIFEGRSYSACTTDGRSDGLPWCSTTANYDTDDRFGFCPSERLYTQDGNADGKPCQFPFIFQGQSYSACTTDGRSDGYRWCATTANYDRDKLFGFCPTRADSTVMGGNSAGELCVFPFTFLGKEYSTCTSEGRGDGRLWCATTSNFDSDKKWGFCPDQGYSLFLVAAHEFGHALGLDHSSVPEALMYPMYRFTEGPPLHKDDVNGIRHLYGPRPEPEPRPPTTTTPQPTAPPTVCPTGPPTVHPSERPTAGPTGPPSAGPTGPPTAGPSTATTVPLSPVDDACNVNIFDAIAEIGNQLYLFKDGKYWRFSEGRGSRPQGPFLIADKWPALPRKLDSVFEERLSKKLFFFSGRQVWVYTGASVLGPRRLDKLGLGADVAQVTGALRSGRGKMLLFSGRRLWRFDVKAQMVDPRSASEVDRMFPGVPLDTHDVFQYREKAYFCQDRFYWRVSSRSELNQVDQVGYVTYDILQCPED

Stromelysin-3 = target: T6, Stromelysin-3 (Mus musculus, UniProt Q02853); assay: Binding affinity against matrix metalloprotease-11.
T6 sequence (Q02853 whole entry): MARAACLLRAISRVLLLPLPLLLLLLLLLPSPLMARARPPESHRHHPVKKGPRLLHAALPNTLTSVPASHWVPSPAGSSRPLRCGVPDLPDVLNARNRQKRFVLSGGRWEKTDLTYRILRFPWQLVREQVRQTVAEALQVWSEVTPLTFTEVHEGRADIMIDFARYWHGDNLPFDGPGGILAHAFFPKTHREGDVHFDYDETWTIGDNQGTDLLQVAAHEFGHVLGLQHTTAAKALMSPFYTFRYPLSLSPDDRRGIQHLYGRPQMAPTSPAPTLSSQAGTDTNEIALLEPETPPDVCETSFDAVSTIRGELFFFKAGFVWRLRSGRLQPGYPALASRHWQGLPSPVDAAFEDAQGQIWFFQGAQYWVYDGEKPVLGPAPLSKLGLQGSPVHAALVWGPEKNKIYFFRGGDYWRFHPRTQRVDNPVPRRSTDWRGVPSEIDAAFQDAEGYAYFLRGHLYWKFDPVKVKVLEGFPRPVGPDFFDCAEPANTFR
Summary of the method: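 Mouse MMP-11 catalytic domain from E. coli BL21 DE3 pLysS, assayed in stirred quartz cuvettes in 50 mM Tris/HCl pH 6.8, 10 mM CaCl2 at 25 °C. Substrate was Mca-Pro-Leu-Ala-Cys(OMeBn)-Trp-Ala-Arg-Dpa-NH2 (Km 0.2 µM), with fluorescence read-out. Percent inhibition was measured in triplicate at five concentrations (20–80% range), and Ki was derived by the Horovitz–Levitski method.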

Matrilysin = target: T7, Matrilysin (Homo sapiens, UniProt P09237); assay: (§3) Inhibition of Matrix metalloprotease-7 Matrilysin; summary of the method: as §1
T7 sequence (P09237 whole entry): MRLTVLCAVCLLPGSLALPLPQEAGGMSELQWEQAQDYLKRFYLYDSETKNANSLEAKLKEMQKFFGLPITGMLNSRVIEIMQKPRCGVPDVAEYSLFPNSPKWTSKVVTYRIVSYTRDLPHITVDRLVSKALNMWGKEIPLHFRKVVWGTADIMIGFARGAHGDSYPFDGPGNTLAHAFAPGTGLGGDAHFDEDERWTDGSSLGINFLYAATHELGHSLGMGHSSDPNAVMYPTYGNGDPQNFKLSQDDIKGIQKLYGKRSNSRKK

[6] = target: T8, Matrilysin (Homo sapiens) (UniProt P09237); assay: In vitro inhibition of MMP-7 at 2 uM.
T8 sequence (whole entry): T7 sequence (P09237 whole entry)

[7] = target: T4, Interstitial collagenase (Homo sapiens); assay: Inhibition of matrix metalloprotease-1 at 5 uM
[8] = target: T4, Interstitial collagenase (Homo sapiens); assay: Inhibition of matrix metalloprotease-1; conditions: concentration not given here
Summary of the method: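 Human full-length pro-MMP-1 was expressed in NSO myeloma cells and activated just before use with trypsin (10 µg/mL, 25 min, 25 °C), then BPTI (100 µg/mL). Assay: 50 mM Tris/HCl pH 6.8, 10 mM CaCl2, 25 °C, 0.2–5 nM enzyme, 6 µM Mca-Pro-Leu-Gly-Leu-Dpa-Ala-Arg-NH2, fluorescence 340/400 nm over 30 min. Km 100 µM. Triplicate inhibition at five concentrations (20–80% range) gave Ki by the Horovitz–Levitski method.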

[9] = target: T8, Matrilysin (Homo sapiens); assay: as §3; summary of the method: as §1
[10] = target: T3, 72 kDa type IV collagenase; assay: Inhibition of MMP-2 gelatinase-A at 2 uM
Target sequence in this assay (P08253 110-660 limits assumed): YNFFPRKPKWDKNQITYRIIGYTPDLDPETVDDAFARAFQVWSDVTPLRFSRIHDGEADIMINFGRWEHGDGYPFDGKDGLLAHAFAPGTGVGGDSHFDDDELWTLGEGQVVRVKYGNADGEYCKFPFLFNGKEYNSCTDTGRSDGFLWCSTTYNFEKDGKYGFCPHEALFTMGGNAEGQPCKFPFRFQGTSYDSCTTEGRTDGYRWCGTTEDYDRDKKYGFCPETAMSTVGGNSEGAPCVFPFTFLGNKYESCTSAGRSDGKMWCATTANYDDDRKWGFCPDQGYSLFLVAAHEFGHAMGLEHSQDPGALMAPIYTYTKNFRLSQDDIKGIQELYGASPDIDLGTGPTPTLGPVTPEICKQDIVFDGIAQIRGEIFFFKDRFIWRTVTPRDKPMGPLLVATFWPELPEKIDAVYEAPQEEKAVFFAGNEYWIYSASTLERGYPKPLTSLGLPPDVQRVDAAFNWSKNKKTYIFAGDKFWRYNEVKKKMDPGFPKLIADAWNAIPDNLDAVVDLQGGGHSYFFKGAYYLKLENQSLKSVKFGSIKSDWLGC

Neutrophil collagenase [11] = target: T2, Neutrophil collagenase; assay: Compound was tested for its binding affinity against MMP-8 HNC at 1 uM
Target sequence in this assay (P22894 101-467 limits assumed): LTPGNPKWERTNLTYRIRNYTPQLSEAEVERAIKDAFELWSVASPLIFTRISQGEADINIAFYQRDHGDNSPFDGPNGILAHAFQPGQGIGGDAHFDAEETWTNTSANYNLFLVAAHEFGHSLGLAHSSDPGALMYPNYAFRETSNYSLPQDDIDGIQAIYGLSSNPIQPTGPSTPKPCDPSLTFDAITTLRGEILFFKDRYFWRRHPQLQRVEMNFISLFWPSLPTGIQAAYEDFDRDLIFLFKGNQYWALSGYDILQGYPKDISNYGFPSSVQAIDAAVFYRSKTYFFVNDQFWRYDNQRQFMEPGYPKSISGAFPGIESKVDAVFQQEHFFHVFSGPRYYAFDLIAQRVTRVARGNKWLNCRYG

[12] = target: T1, Matrix metalloproteinase-14; assay: Inhibition of MMP-14 membrane-type-MMP at 10 uM
Summary of the method: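 Human MMP-14 catalytic domain, expressed in E. coli BL21 DE3 pLysS. Assay in 50 mM Tris/HCl pH 6.8 with 10 mM CaCl2 at 25 °C, using 0.2–5 nM enzyme and 6 μM Mca-Pro-Leu-Gly-Leu-Dpa-Ala-Arg-NH2. Reaction started by adding substrate; fluorescence read at 400 nm (ex 340 nm) over 30 min. Time-dependent inhibitors were preincubated with enzyme for at least 1 h. Percent inhibition from triplicates.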

[13] = target: T5, Matrix metalloproteinase-9; assay: Inhibition of Matrix metalloprotease-9, gelatinase-B at 2 uM
[14] = target: T9, Stromelysin-3 (Mus musculus) (UniProt Q02853); assay: Inhibition of MMP-11, stromelysin-3 at 1 uM
T9 sequence (whole entry): T6 sequence (Q02853 whole entry)

[15] = target: T9, Stromelysin-3 (Mus musculus); conditions: Homo sapiens; 1 uM

Ki [1] [nM]	Ki (Neutrophil collagenase [2]) [nM]	Ki [3] [nM]	inhibition [4] [%]	Ki [5] [nM]	Ki (Stromelysin-3) [nM]	inhibition [6] [%]	SMILES	further results
125	34	30	0	55	12		NC(=O)C(Cc1c[nH]c2ccccc12)NC(=O)C(CCc1ccc2ccccc2c1)CP(=O)(O)C(Cc1ccccc1)NC(=O)OCc1ccccc1 (stereo not drawn)	Ki (Matrilysin): 2100 nM
			15			1	CC(NC(=O)OCc1ccccc1)P(=O)(O)CC(COCc1ccccc1)C(=O)NC(Cc1c[nH]c2ccccc12)C(N)=O (stereo not drawn)	
			10			7	NC(=O)C(Cc1c[nH]c2ccccc12)NC(=O)C(CCc1ccccc1)CP(=O)(O)C(Cc1ccccc1)NC(=O)OCc1ccccc1 (stereo not drawn)	
			24			8	CC(NC(=O)OCc1ccccc1)P(=O)(O)CC(Cc1ccccc1)C(=O)NC(Cc1c[nH]c2ccccc12)C(N)=O (stereo not drawn)	
1350	230	330		675	74		NC(=O)C(Cc1c[nH]c2ccccc12)NC(=O)C(Cc1ccc2ccccc2c1)CP(=O)(O)C(Cc1ccccc1)NC(=O)OCc1ccccc1 (stereo not drawn)	inhibition [7]: 0%; Ki (Matrilysin): 1800 nM
580	4.3	145	5	70	33	7	NC(=O)C(Cc1c[nH]c2ccccc12)NC(=O)C(CCCCc1ccccc1)CP(=O)(O)C(Cc1ccccc1)NC(=O)OCc1ccccc1 (stereo not drawn)	
63	7.5	30	72	34	10	65	NC(=O)C(Cc1c[nH]c2ccccc12)NC(=O)C(CCCc1ccccc1)CP(=O)(O)C(Cc1ccccc1)NC(=O)CNc1cc(Cl)ccc1O (stereo not drawn)	
53	7	40		22	6		CC(C)CC(NC(=O)OCc1ccccc1)C(=O)NC(Cc1ccccc1)P(=O)(O)CC(CCCc1ccccc1)C(=O)NC(Cc1c[nH]c2ccccc12)C(N)=O (stereo not drawn)	inhibition [8]: 32%; inhibition [9]: 45%
			30			4	CC(NC(=O)OCc1ccccc1)P(=O)(O)CC(CCCc1ccccc1)C(=O)NC(Cc1c[nH]c2ccccc12)C(N)=O (stereo not drawn)	
			20			0	CC(CP(=O)(O)C(Cc1ccccc1)NC(=O)OCc1ccccc1)C(=O)NC(Cc1c[nH]c2ccccc12)C(N)=O (stereo not drawn)	inhibition [10]: 0%; inhibition (Neutrophil collagenase [11]): 9%; inhibition [12]: 0%; inhibition [13]: 0%
	< 0.5		45			2	CC(NC(=O)OCc1ccccc1)P(=O)(O)CC(CSCc1ccccc1)C(=O)NC(Cc1c[nH]c2ccccc12)C(N)=O (stereo not drawn)	
271	6	75	27	30	34	4	CCCCCCCC(CP(=O)(O)C(Cc1ccccc1)NC(=O)OCc1ccccc1)C(=O)NC(Cc1c[nH]c2ccccc12)C(N)=O (stereo not drawn)	
105	2.5	20	23	10	5	8	NC(=O)[C@@H](Cc1c[nH]c2ccccc12)NC(=O)C(CCCc1ccccc1)CP(=O)(O)C(Cc1ccccc1)NC(=O)OCc1ccccc1 (stereo partly drawn)	
			9			0	CC(NC(=O)C(CCCc1ccccc1)CP(=O)(O)C(Cc1ccccc1)NC(=O)OCc1ccccc1)C(N)=O (stereo not drawn)	inhibition [10]: 31%; inhibition [14]: 20%; inhibition [13]: 45%
192	40	202	45	65	22		CC(C)CC(CP(=O)(O)C(Cc1ccccc1)NC(=O)OCc1ccccc1)C(=O)NC(Cc1c[nH]c2ccccc12)C(N)=O (stereo not drawn)	Ki (Matrilysin): 210 nM
217	17	100	62	110	5	52	NC(=O)C(Cc1c[nH]c2ccccc12)NC(=O)C(CCCc1ccccc1)CP(=O)(O)C(Cc1ccccc1)NC(=O)c1cc2cc(Cl)cc(Cl)c2oc1=O (stereo not drawn)	
			0			0	NC(=O)[C@H](Cc1c[nH]c2ccccc12)NC(=O)C(CCCc1ccccc1)CP(=O)(O)C(Cc1ccccc1)NC(=O)OCc1ccccc1 (stereo partly drawn)	inhibition [10]: 6%; inhibition [15]: 1%; inhibition (Neutrophil collagenase [11]): 2%; inhibition [13]: 14%
22	0.7	6	13	3	2	20	COc1ccc(CSCC(CP(=O)(O)C(Cc2ccccc2)NC(=O)OCc2ccccc2)C(=O)NC(Cc2c[nH]c3ccccc23)C(N)=O)cc1 (stereo not drawn)	
			23			3	CC(NC(=O)OCc1ccccc1)P(=O)(O)CC(CCc1ccccc1)C(=O)NC(Cc1c[nH]c2ccccc12)C(N)=O (stereo not drawn)	
			43			52	NC(=O)C(Cc1c[nH]c2ccccc12)NC(=O)C(CCCc1ccccc1)CP(=O)(O)C(Cc1ccccc1)NC(=O)COCc1ccccc1 (stereo not drawn)	
73	4.5	17	49	6	15	28	NC(=O)C(Cc1c[nH]c2ccccc12)NC(=O)C(CCCc1ccccc1)CP(=O)(O)C(Cc1ccccc1)NC(=O)CNc1ccccc1 (stereo not drawn)	
			9			3	NC(=O)C(Cc1c[nH]c2ccccc12)NC(=O)C(COCc1ccccc1)CP(=O)(O)C(Cc1ccccc1)NC(=O)OCc1ccccc1 (stereo not drawn)	

SMILES	Ki [1] [nM]	Ki (Neutrophil collagenase [2]) [nM]	Ki [3] [nM]	inhibition [4] [%]	Ki [5] [nM]	Ki (Stromelysin-3) [nM]	inhibition [6] [%]	further results
CC(=O)NC(Cc1ccccc1)P(=O)(O)CC(CCCc1ccccc1)C(=O)NC(Cc1c[nH]c2ccccc12)C(N)=O (stereo not drawn)				43			28	
